Among the data in PubChem BioAssay AID624179 (Johns Hopkins Ion Channel Center, 2012) are EC50 values, retold here.

Each structure is given as a SMILES string.

In this experiment the test system is HEK293 M3R/RGS4, carbachol calcium flux, Fluo4. Kind of experiment: potency of compounds enhancing RGS4 activity – cell-based, HEK293 M3R/RGS4, calcium flux, SAR compounds, SAR follow-up (AID 624179). In short, it runs like this:
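Material: HEK293 M3R cells with induced RGS4 / Doses: 10-point concentration series / Replicates: each concentration tested in triplicate / Timing: 20 min compound pre-incubation at room temperature / Buffer or medium: HBSS-HEPES assay buffer, pH 7.4 / Also added: carbachol at EC20 / Technique: calcium flux fluorescence with Fluo-4 dye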
In general terms: Calcium assays in cells follow changes in intracellular calcium, usually with a dye or a luminescent sensor.
On to `O=C(Nc1ccccc1N1CCN(C(=O)c2ccccc2)CC1)c1ccc(Cl)o1`, for which the EC50 – broadly, the concentration at which the effect is half-maximal – is 4.63 µM.

For `Cc1ccc(S(=O)(=O)c2ccc(Oc3cccc(C)c3)cc2)cc1`, the EC50 is 2.76 µM.

On to `CC(C)Cn1c(-c2ccc(F)cc2)n[nH]c1=S`, for which the EC50 was 3.16 µM.

As for `Cc1ccc(NC(=O)c2cc(-c3cccs3)nc3ccccc23)nc1`, the 50% effective concentration (EC50) is 3.48 µM.

As for `CN(Cc1ccc(F)cc1)C(=O)C(c1ccccc1)c1ccccc1`, the EC50 was 2.2 µM.

`O=C(CNc1ccccc1)c1ccc([N+](=O)[O-])cc1`: the EC50 was 6.26 µM.

`CCN1CCCC1CNCc1ccccc1OCc1ccc(F)cc1` (stereo not drawn): the EC50 is 7.17 µM.

As for `CCn1cc(CN2CCC(n3nccc3NC(=O)c3ccc(OC)cc3)CC2)cn1`, the EC50 was 2.98 µM.

As for `S=c1[nH]nc(-c2ccc(Cl)cc2)n1CC1CCCO1` (stereo not drawn), the EC50 is 5.6 µM.

As for `COC(=O)c1cccc(Nc2nc(-c3cccnc3)nc3ccccc23)c1`, the EC50 was 2.05 µM.

Consider `CCCCn1c(-c2csc(CCC)c2)n[nH]c1=S`, for which the EC50 was 2.24 µM.

Take `COC(=O)C1CCCN(C(=O)c2cc(-c3ccc(C)cc3)nc3ccccc23)C1` (stereo not drawn): the EC50 was 4.67 µM.

On to `O=C(CNC1CCCCCC1)Nc1ccc(S(=O)(=O)NC2CC2)cc1`, for which the 50% effective concentration (EC50) was 5.86 µM.
